From ChEMBL document CHEMBL4038303, “Simultaneous Drug Targeting of the Promoter MYC G-Quadruplex and BCL2 i-Motif in Diffuse Large B-Cell Lymphoma Delays Tumor Growth” (J Med Chem, 2017)
The source made the active and inactive calls. The rule behind the calls is not given here.

Experiments:
[1] = species: Homo sapiens; assay: Binding affinity to c-myc G-quadruplex DNA in human HT cells assessed as downregulation of MYC protein levels up to 3 uM after 24 hrs by Western blot analysis; assay type: cell-based
In short: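 Cell lines treated 24 h with compound up to 3 μM, with untreated and DMSO-treated controls. Lysates (20 μg total protein) probed by Western blot for BCL2 or MYC with antibodies at 1:1000; actin as loading control. Blots representative of triplicate experiments.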

[2] = species: Homo sapiens; assay: Binding affinity to c-myc G-quadruplex DNA in MYC translocation-positive and BCL2 amplification-positive human U2932 cells assessed as downregulation of MYC mRNA levels up to 3 uM after 24 hrs by qPCR method relative to control
In short: (§1)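 DLBCL lines grown in RPMI with 10% FBS (SUDHL4 15% FBS) and penicillin/streptomycin. Cells exposed for 24 h to rising concentrations up to 3 μM; DMSO as vehicle control. Total RNA isolated, target mRNA measured by TaqMan real-time qPCR, normalized to TBP and expressed relative to untreated cells; triplicate experiments, two-tailed t test.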

[3] = species: Homo sapiens; assay: Binding affinity to BLC2 i-motif promoter DNA in MYC translocation-positive and BCL2 amplification-positive human U2932 cells assessed as downregulation of BLC2 mRNA levels up to 3 uM after 24 hrs by qPCR method; in short: as §1
[4] = species: Homo sapiens; assay: Binding affinity to c-myc G-quadruplex DNA in BCL2 translocation-positive human SUDHL4 cells assessed as downregulation of MYC mRNA levels after 24 hrs by qPCR method; in short: as §1
[5] = species: Homo sapiens; assay: Binding affinity to c-myc G-quadruplex DNA in MYC translocation-positive and BCL2 amplification-positive human U2932 cells assessed as downregulation of MYC mRNA levels after 24 hrs by qPCR method; in short: as §1
[6] = species: Homo sapiens; assay: Binding affinity to c-myc G-quadruplex DNA in BCL2 and MYC translocation-positive human VAL cells assessed as downregulation of MYC mRNA levels at 3 uM after 24 hrs by qPCR method; in short: as §1
[7] = species: Homo sapiens; assay: Binding affinity to c-myc G-quadruplex DNA in MYC translocation-positive and BCL2 amplification-positive human U2932 cells assessed as downregulation of MYC mRNA levels at 0.25 to 3 uM after 6 hrs by qPCR method
[8] = tested on: U2932; assay: Potentiation of CPA-induced antitumor activity against human U2932 cells xenografted in SCID mouse assessed as reduction in tumor burden at 5 mg/kg, ip administered for 5 consecutive days measured up to 10 days post first treatement; assay type: functional, organism-based
In short: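 SCID mice bearing subcutaneous left-flank U2932 xenografts (10 × 10^6 cells in saline), pair-matched by tumor volume. Test agent given ip daily for 5 days with 50 mg/kg CPA; diluent-treated and CPA-alone controls. Tumor volume estimated as a2 × b/2 from smallest and largest diameters. Grubbs' test for outliers; two-tailed Student's t test.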

[9] = tested on: Mus musculus; assay: Toxicity in scid mouse xenografted with human U2932 cells assessed as change in body weight at 2.5 to 5 mg/kg, ip administered for 5 consecutive days in presence of CPA; assay type: organism-based; conditions: in vivo
In short: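 SCID mice aged 6−8 weeks with serum Ig ≤20 μg/mL received U2932 cells (10 × 10^6 in 100 μL saline) subcutaneously in the left flank. Mice were pair-matched by tumor volume. Compound at 2.5 or 5 mg/kg with 50 mg/kg cyclophosphamide was given ip daily for 5 days. Controls received the diluents. Grubbs' test was used to exclude outliers.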

[10] = tested on: Mus musculus; assay: Reduction in Myc mRNA level in SCID mouse xenografted with human U2932 cells at 2.5 to 5 mg/kg, ip administered for 5 consecutive days cotreated with CPA by qPCR method; assay type: functional, organism-based
In short: (§2)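 Tumors from U2932 xenograft SCID mice given ip treatment daily for 5 days were harvested. Total RNA was taken from the same tumor preparations used for protein lysates, and MYC or BCL2 mRNA was quantified by TaqMan qPCR normalized to TBP. Comparisons were made with diluent-treated mice or CPA-only mice.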

[11] = species: Homo sapiens; assay: Stabilization of c-myc G-quadruplex DNA in BCL2 and MYC translocation-positive human VAL cells assessed as potentiation of CPA-induced apoptosis by measuring increase in caspase-3 activity at 3 uM after 24 hrs in presence of NSC-59276 by AFC based fluorescence assay (reference value: 30%)
[12] = species: Homo sapiens; assay: Stabilization of c-myc G-quadruplex DNA in BCL2 translocation-positive human SUDHL4 cells assessed as potentiation of CPA-induced apoptosis by measuring increase in caspase-3 activity at 3 uM after 24 hrs in presence of NSC-59276 by AFC based fluorescence assay (reference value: 30%)
[13] = tested on: U2932; assay: Potentiation of CPA-induced antitumor activity against human U2932 cells xenografted in SCID mouse assessed as tumor growth inhibition at 7.5 mg/kg, ip for 5 days cotreated with 10 mg/kg NSC-59276 measured on day 15 post first treatment (reference value: 44%); assay type: functional
In short: (§3)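 U2932 DLBCL cells (10 × 10^6 in 100 μL sterile saline, viability >91%) injected subcutaneously into left flank of SCID mice (6−8 weeks, immunoglobulin ≤20 μg/mL). Mice pair-matched by tumor volume. Drugs given ip daily for 5 days, CPA 30 mg/kg; controls received all diluents. Tumor volume = a2 × b/2 (a smallest, b largest diameter); n = 5−8; Grubbs' test for outliers.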

[14] = tested on: Mus musculus; assay: Reduction in Myc mRNA level in tumor of SCID mouse xenografted with human U2932 cells at 5 to 7.5 mg/kg, ip administered for 5 consecutive days cotreated with CPA and NSC-59276 by qPCR method; assay type: functional, organism-based; in short: as §2
[15] = tested on: U2932; assay: Potentiation of CPA-induced antitumor activity against human U2932 cells xenografted in SCID mouse assessed as reduction in tumor burden AUC at 5 to 7.5 mg/kg, ip for 5 days cotreated with 10 mg/kg NSC-59276 measured on day 9 to 15 post first treatment; assay type: functional, organism-based; in short: as §3
[16] = tested on: Mus musculus; assay: Toxicity in scid mouse xenografted with human U2932 cells assessed as change in body weight at 5 mg/kg, ip administered for 5 consecutive days cotreated with NSC-59276 and CPA; assay type: organism-based; conditions: in vivo
In short: (§4)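 SCID mice (6−8 weeks, female or male, serum immunoglobulin ≤20 μg/mL by ELISA) implanted subcutaneously in left flank with 10 × 10^6 U2932 cells in 100 μL saline; pair-matched by tumor volume; dosed ip daily for 5 days; controls received all compound diluents; tumor volume a2 × b/2; outliers by Grubbs' test; two-tailed t test with Šidák–Bonferroni correction.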

[17] = tested on: Mus musculus; assay: Toxicity in scid mouse xenografted with human U2932 cells assessed as survival at 10 mg/kg, ip administered for 5 consecutive days cotreated with NSC-59276 and CPA; assay type: organism-based; conditions: in vivo; in short: as §4
[18] = tested on: Mus musculus; assay: Toxicity in scid mouse xenografted with human U2932 cells assessed as change in body weight at 10 mg/kg, ip administered for 5 consecutive days cotreated with NSC-59276 and CPA; assay type: organism-based; conditions: in vivo; in short: as §4
[19] = tested on: Mus musculus; assay: Reduction in Bcl2 mRNA level in SCID mouse xenografted with human U2932 cells at 10 mg/kg, ip administered for 5 consecutive days cotreated with CPA and NSC-59276 by qPCR method; assay type: functional, organism-based; in short: as §2

For `Cc1c2ccncc2c(C)c2c1[nH]c1ccc(OCCN(C)C)cc12.Cl.Cl`, the Activity [1] was “Active”, the Activity [2] was under 90% and the Activity [3] was “inactive”. The Activity [4] was “Dose-dependent effect”, the Activity [5] was “Dose-dependent effect” and the Activity [6] was “Active”. The Activity [7] was “Active”, the Activity [8] was “Active” and the Activity [9] was “Non-Toxic”. The Activity [10] was “Active”, the Activity [11] was 100% and the Activity [12] was 100%. For the same compound, the TGI [13] was 37%, the Activity [14] was “Active” and the Activity [15] was “Active”. The Activity [16] was “Non-Toxic”, the Activity [17] was “Toxic” and the Activity [18] was “Toxic”. For the same compound, the Activity [19] was “Active”.
